Measurements taken from article PMC3985958 (ACS Chemical Biology, 2014).
Values belong to the compound of their own block, whether it stands above or below them.

Legend:
MOLM-13 cells = assay: Apoptosis analysis Annexin-V/PI; conditions: for viable cells: separated enantiomers, after 72 h
MDM2 [1] = target: MDM2 (Homo sapiens, UniProt Q00987); format: binding; conditions: SAR summary, unsubstituted indole
PBMCs = assay: Viability of freshly isolated PBMCs; format: cell-based, human; conditions: 72 h, data not shown
MDM2 [2] = assay: Western blot analysis in MOLM-13 cells; format: cell-based, human; conditions: 20 μM; 6, 12, 24 h
primary AML blasts = assay: Apoptosis; format: cell-based, human; conditions: 20 μM, 72 h
caspase 3 and 7 = assay: CaspaseGlo 3/7 assay in MOLM-13 cells; format: cell-based, human; conditions: 20 μM, 24 h, relative to untreated control
MDM4 = assay: Western blot analysis in MOLM-13 cells; format: cell-based, human; conditions: 20 μM; 6, 12, 24 h
Outline: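 MOLM-13 cells (wt p53) grown in RPMI 1640 with 10% heat-inactivated FBS, harvested in log phase. Treated with 20 µM test compound or left untreated, then lysed at 6, 12 and 24 h (1 × 10^6 cells). Equal protein run on 12% SDS-PAGE and electroblotted to PVDF. Loading checked by Ponceau S and β-actin. HRP secondaries with chemiluminescent detection.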

p53 = assay: Western blot analysis in MOLM-13 cells; format: cell-based, human; conditions: 20 μM; 6, 12, 24 h

Chain of MDM2 (Homo sapiens, UniProt Q00987) (Q00987 1-125): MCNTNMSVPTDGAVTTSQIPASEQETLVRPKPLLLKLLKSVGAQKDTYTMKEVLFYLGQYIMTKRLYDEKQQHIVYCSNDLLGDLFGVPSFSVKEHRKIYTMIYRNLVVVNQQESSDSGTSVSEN

Compound: CCOC(=O)c1[nH]c2cc(Cl)ccc2c1C(C(=O)NC(C)(C)C)N(C=O)Cc1ccc(Cl)cc1 (single isomer, unassigned; (-)) [(−)-YH239-EE]
viable cells (MOLM-13 cells): 51.5%

activity (binding to MDM2) in words (MDM2 [1]): inactive
Compound: CC(=O)N(CC(C)C)C(C(=O)NCc1ccccc1)c1c[nH]c2ccccc12 (stereo not shown) [5a]

activity (binding to MDM2) in words (MDM2 [1]): inactive
Compound: CC(=O)N(Cc1ccccc1)C(C(=O)NCc1ccccc1)c1c[nH]c2ccccc12 (stereo not shown) [5b]

Compound: COc1ccc(C2=N[C@@H](c3ccc(Cl)cc3)[C@@H](c3ccc(Cl)cc3)N2C(=O)N2CCNC(=O)C2)c(OC(C)C)c1 [Nutlin-3, reference compound]
apoptotic effect in words (MOLM-13 cells; 20 μM, 72 h): high induction of apoptosis
toxic effect on PBMCs (viability) (PBMCs): higher toxic effect on PBMCs than (+)-YH239-EE

Compound: (+)-YH239-EE
viable cells (MOLM-13 cells): 13.7%
MDM2 levels (MDM2 [2]): MDM2 levels raised after 12 h
toxic effect on PBMCs (viability) (PBMCs): less cytotoxic than Nutlin-3
response of patient samples with lower blast (<45%) counts (primary AML blasts): no response
share of tested samples with increased induction of apoptosis (primary AML blasts; 8 primary patient samples): 2/3
activation of caspase 3 and 7 (caspase 3 and 7): significant higher activation of caspase 3 and 7 after 24 h than (−)-YH239-EE and Nutlin-3
level of MDM4 (MDM4): no effect
induction of p53 (p53): induction of p53 could be observed after 6 h
